# Tests used:
# Oryctolagus cuniculus [1] = assay: Biodistribution pattern of [123I]- ligand was evaluated in intestine of anesthetized rabbit after Intravenous injection of 50 uCi after 5 min; type: ADME, organism-based; details: in vivo
# How it was run: (§1)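 Male New Zealand white rabbits, 2.5–3.5 kg, anesthetized with 5 mg/kg xylazine plus 30 mg/kg ketamine im. Each received 50 uCi radioligand (specific activity > 5000 Ci/mmol) iv via ear vein. Animals were killed with 200 mg/kg pentobarbital im at the set time. Blood was drawn by intracardiac puncture and organs weighed. Gamma counting was decay-corrected, expressed as %ID x kg body weight/g tissue, mean ± SEM, n = 3/time point.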
# Oryctolagus cuniculus [2] = assay: Biodistribution pattern of [123I]- ligand was evaluated in right ventricular muscle of anesthetized rabbit after Intravenous injection of 50 uCi after 2 hr; type: ADME, organism-based, Muscle tissue; details: in vivo
# How it was run: (§2)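 Male New Zealand white rabbits (2.5–3.5 kg), anesthetized with xylazine 5 mg/kg plus ketamine 30 mg/kg im, given 50 µCi radioligand (specific activity >5000 Ci/mmol) iv via ear vein. Euthanized at set times by pentobarbital 200 mg/kg im, n = 3/time point. Organs removed and weighed, gamma-counted, decay/weight corrected; expressed as % ID x kg body weight/g tissue, mean ± SEM.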
# Oryctolagus cuniculus [3] = assay: Biodistribution pattern of [123I]- ligand was evaluated in fat of anesthetized rabbit after Intravenous injection of 50 uCi after 4 hr; type: ADME, organism-based, Adipose tissue; details: in vivo; how it was run: as §1
# Oryctolagus cuniculus [4] = assay: Cerebral biodistribution pattern of [123I]- ligand was evaluated in cerebellum of anesthetized rabbit after Intravenous injection of 50 uCi after 2 hr; type: ADME, organism-based; details: in vivo; how it was run: as §2
# Oryctolagus cuniculus [5] = assay: Cerebral biodistribution pattern of [123I]- ligand was evaluated in pituitary gland of anesthetized rabbit after Intravenous injection of 50 uCi after 5 min; type: ADME, organism-based; details: in vivo; how it was run: as §2
# Oryctolagus cuniculus [6] = assay: Biodistribution pattern of [123I]- ligand was evaluated in muscle of anesthetized rabbit after Intravenous injection of 50 uCi after 6 hr; type: ADME, organism-based, Muscle tissue; details: in vivo; how it was run: as §2
# Oryctolagus cuniculus [7] = assay: Biodistribution pattern of [123I]- ligand was evaluated in left ventricular muscle of anesthetized rabbit after Intravenous injection of 50 uCi after 30 min; type: ADME, organism-based, Muscle tissue; details: in vivo, 0.5 h; how it was run: as §1
# Oryctolagus cuniculus [8] = assay: Cerebral biodistribution pattern of [123I]- ligand was evaluated in striatum of anesthetized rabbit after Intravenous injection of 50 uCi after 6 hr; type: ADME, organism-based; details: in vivo; how it was run: as §2
# Oryctolagus cuniculus [9] = assay: Biodistribution pattern of [123I]- ligand was evaluated in fat of anesthetized rabbit after Intravenous injection of 50 uCi after 1 hr; type: ADME, organism-based, Adipose tissue; details: in vivo; how it was run: as §1
# Oryctolagus cuniculus [10] = assay: Cerebral biodistribution pattern of [123I]- ligand was evaluated in thalamus of anesthetized rabbit after Intravenous injection of 50 uCi after 30 min; type: ADME, organism-based; details: in vivo, 0.5 h; how it was run: as §2
# Oryctolagus cuniculus [11] = assay: Biodistribution pattern of [123I]- ligand was evaluated in blood of anesthetized rabbit after Intravenous injection of 50 uCi after 5 min; type: ADME, organism-based; details: in vivo; how it was run: as §1
# Oryctolagus cuniculus [12] = assay: Biodistribution pattern of [123I]- ligand was evaluated in lung of anesthetized rabbit after Intravenous injection of 50 uCi after 2 hr; type: ADME, organism-based; details: in vivo; how it was run: as §1
# Oryctolagus cuniculus [13] = assay: Biodistribution pattern of [123I]- ligand was evaluated in muscle of anesthetized rabbit after Intravenous injection of 50 uCi after 4 hr; type: ADME, organism-based, Muscle tissue; details: in vivo; how it was run: as §1
# Oryctolagus cuniculus [14] = assay: Cerebral biodistribution pattern of [123I]- ligand was evaluated in cerebellum of anesthetized rabbit after Intravenous injection of 50 uCi after 24 hr; type: ADME, organism-based; details: in vivo; how it was run: as §2
# Oryctolagus cuniculus [15] = assay: Biodistribution pattern of [123I]- ligand was evaluated in fat of anesthetized rabbit after Intravenous injection of 50 uCi after 24 hr; type: ADME, organism-based, Adipose tissue; details: in vivo; how it was run: as §1
# Oryctolagus cuniculus [16] = assay: Cerebral biodistribution pattern of [123I]- ligand was evaluated in striatum of anesthetized rabbit after Intravenous injection of 50 uCi after 1 hr; type: ADME, organism-based; details: in vivo; how it was run: as §2
# Oryctolagus cuniculus [17] = assay: Cerebral biodistribution pattern of [123I]- ligand was evaluated in frontal cortex of anesthetized rabbit after Intravenous injection of 50 uCi after 24 hr; type: ADME, organism-based; details: in vivo; how it was run: as §2
# Oryctolagus cuniculus [18] = assay: Cerebral biodistribution pattern of [123I]- ligand was evaluated in hypothalamus of anesthetized rabbit after Intravenous injection of 50 uCi after 6 hr; type: ADME, organism-based; details: in vivo; how it was run: as §2
# Oryctolagus cuniculus [19] = assay: Cerebral biodistribution pattern of [123I]- ligand was evaluated in striatum of anesthetized rabbit after Intravenous injection of 50 uCi after 24 hr; type: ADME, organism-based; details: in vivo; how it was run: as §2
# Oryctolagus cuniculus [20] = assay: Biodistribution pattern of [123I]- ligand was evaluated in left atrial muscle of anesthetized rabbit after Intravenous injection of 50 uCi after 24 hr; type: ADME, organism-based, Muscle tissue; details: in vivo; how it was run: as §1
# Oryctolagus cuniculus [21] = assay: Biodistribution pattern of [123I]- ligand was evaluated in intestine of anesthetized rabbit after Intravenous injection of 50 uCi after 2 hr; type: ADME, organism-based; details: in vivo; how it was run: as §1
# Oryctolagus cuniculus [22] = assay: Biodistribution pattern of [123I]- ligand was evaluated in right ventricular muscle of anesthetized rabbit after Intravenous injection of 50 uCi after 5 min; type: ADME, organism-based, Muscle tissue; details: in vivo; how it was run: as §2
# Oryctolagus cuniculus [23] = assay: Biodistribution pattern of [123I]- ligand was evaluated in fat of anesthetized rabbit after Intravenous injection of 50 uCi after 6 hr; type: ADME, organism-based, Adipose tissue; details: in vivo; how it was run: as §1
# Oryctolagus cuniculus [24] = assay: Biodistribution pattern of [123I]- ligand was evaluated in lung of anesthetized rabbit after Intravenous injection of 50 uCi after 24 hr; type: ADME, organism-based; details: in vivo; how it was run: as §1
# Oryctolagus cuniculus [25] = assay: Cerebral biodistribution pattern of [123I]- ligand was evaluated in cerebellum of anesthetized rabbit after Intravenous injection of 50 uCi after 4 hr; type: ADME, organism-based; details: in vivo; how it was run: as §2
# Oryctolagus cuniculus [26] = assay: Biodistribution pattern of [123I]- ligand was evaluated in right atrial muscle of anesthetized rabbit after Intravenous injection of 50 uCi after 6 hr; type: ADME, organism-based, Muscle tissue; details: in vivo; how it was run: as §2
smiles,measurement,setting,value
CC(C)(/C=C/I)NC[C@H](O)COc1cccc2[nH]c3ccccc3c12,ID x kg of body weight/g of tissue,Oryctolagus cuniculus [1],0.16%
same,ID x kg of body weight/g of tissue,Oryctolagus cuniculus [2],0.18%
same,ID x kg of body weight/g of tissue,Oryctolagus cuniculus [3],0.02%
same,ID x kg of body weight/g of tissue,Oryctolagus cuniculus [4],0.15%
same,ID x kg of body weight/g of tissue,Oryctolagus cuniculus [5],0.5%
same,ID x kg of body weight/g of tissue,Oryctolagus cuniculus [6],0.04%
same,ID x kg of body weight/g of tissue,Oryctolagus cuniculus [7],< 0.26%
same,ID x kg of body weight/g of tissue,Oryctolagus cuniculus [8],0.04%
same,ID x kg of body weight/g of tissue,Oryctolagus cuniculus [9],0.06%
same,ID x kg of body weight/g of tissue,Oryctolagus cuniculus [10],< 0.1%
same,ID x kg of body weight/g of tissue,Oryctolagus cuniculus [11],0.03%
same,ID x kg of body weight/g of tissue,Oryctolagus cuniculus [12],1.29%
same,ID x kg of body weight/g of tissue,Oryctolagus cuniculus [13],0.04%
same,ID x kg of body weight/g of tissue,Oryctolagus cuniculus [14],0.07%
same,ID x kg of body weight/g of tissue,Oryctolagus cuniculus [15],0.01%
same,ID x kg of body weight/g of tissue,Oryctolagus cuniculus [16],0.07%
same,ID x kg of body weight/g of tissue,Oryctolagus cuniculus [17],0.01%
same,ID x kg of body weight/g of tissue,Oryctolagus cuniculus [18],0.03%
same,ID x kg of body weight/g of tissue,Oryctolagus cuniculus [19],0.02%
same,ID x kg of body weight/g of tissue,Oryctolagus cuniculus [20],0.03%
same,ID x kg of body weight/g of tissue,Oryctolagus cuniculus [21],0.13%
same,ID x kg of body weight/g of tissue,Oryctolagus cuniculus [22],0.43%
same,ID x kg of body weight/g of tissue,Oryctolagus cuniculus [23],0.02%
same,ID x kg of body weight/g of tissue,Oryctolagus cuniculus [24],0.18%
same,ID x kg of body weight/g of tissue,Oryctolagus cuniculus [25],0.13%
same,ID x kg of body weight/g of tissue,Oryctolagus cuniculus [26],0.07%

# From ChEMBL document CHEMBL1129275, “Synthesis and in vitro and in vivo characteristics of an iodinated analogue of the beta-adrenoceptor antagonist carazolol” (J Med Chem, 1996)
